Measured values published in ChEMBL document CHEMBL4699414, “Hit-to-lead optimization of novel benzimidazole phenylacetamides as broad spectrum trypanosomacides” (RSC Med Chem, 2020).

What was measured:
[1] = Lipophilicity, logP of the compound; assay type: physicochemical; conditions: octanol/water
[2] = system: Trypanosoma cruzi; test: (§1) Antitrypanosomal activity against recombinant Trypanosoma cruzi intracellular amastigotes expressing beta-galactosidase infected in mouse NIH/3T3 cells assessed as parasite growth inhibition incubated for 4 days by resorufin-beta-D-galactopiranoside substrate based fluorescence assay; assay type: functional, organism-based; conditions: NIH3T3, 96 h
[3] = Cytotoxicity against human HepG2 cells assessed as reduction in cell viability measured after 48 hrs by CellTiter-Glo assay; assay type: cell-based
Outline: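 HepG2 human hepatoma cells from GSK Biological Reagents and Assay Development (Stevenage, UK); viability read-out per earlier method.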

[4] = Selectivity index, ratio of CC50 for human HEK293 cells assessed as reduction in cell viability measured after 48 hrs by resazurin assay to IC50 for Trypanosoma brucei brucei Lister 427 […] assessed as parasite growth inhibition measured after 48 hrs by alamar blue assay; assay type: toxicity, cell-based; conditions: read-out: Ratio CC50/IC50
[5] = as §1, with “Selectivity index, ratio of CC50 for mouse NIH/3T3 cells to IC50 for” for “Antitrypanosomal activity against”; assay type: toxicity, cell-based; conditions: time 4 day, read-out: Ratio CC50/IC50
[6] = Cytotoxicity against human HEK293 cells assessed as reduction in cell viability measured after 48 hrs by resazurin assay; assay type: cell-based
Outline: (§2)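 HEK293 cells from ATCC; Alamar Blue viability read-out run per earlier method.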

[7] = Selectivity index, ratio of CC50 for rat H9c2 cells assessed as reduction in cell viability to IC50 for Trypanosoma cruzi infected in rat H9c2 infected with trypomastigotes from parasite-infected monkey LLC-MK2 cells measured after 72 hrs by DRAQ5 DNA dye based microscopic imaging analysis; assay type: toxicity; conditions: read-out: Ratio CC50/IC50
[8] = Cytotoxicity against rat H9c2 cells assessed as reduction in cell viability; assay type: cell-based
[9] = system: Trypanosoma brucei brucei; test: Antitrypanosomal activity against Trypanosoma brucei brucei Lister 427 assessed as parasite growth inhibition measured after 48 hrs by alamar blue assay; conditions: Lister 427, 48 h
[10] = system: Trypanosoma cruzi; test: Antitrypanosomal activity against Trypanosoma cruzi infected in rat H9c2 infected with trypomastigotes from parasite-infected monkey LLC-MK2 cells measured after 72 hrs by DRAQ5 DNA dye based microscopic imaging analysis; assay type: functional, organism-based; conditions: H9c2, 72 h
[11] = system: HEK293; test: Cytotoxicity against human HEK293 cells assessed as reduction in cell viability measured after 48 hrs by resazurin assay relative to control; assay type: cell-based; conditions: hek293, 48 h; outline: as §2

Compound: CCCn1c(NC(=O)Cc2ccc(Cl)cc2)nc2ccccc21
- logP [1]: 4.7
- IC50 [2]: 0.63 µM
- CC50 at 48 h [3]: > 50 µM
- selectivity ratio at 48 h [4]: 50
- selectivity ratio at 96 h [5]: 79
- CC50 at 48 h [6]: > 83 µM
- selectivity ratio at 72 h [7]: 40
- CC50 [8]: > 50 µM

Compound: CCCn1c(NC(=O)Cc2ccc(Cl)cc2)nc2ccc(F)cc21
- IC50 [9]: 0.9 µM
- logP [1]: 4.9
- CC50 at 48 h [3]: > 50 µM
- CC50 at 48 h [6]: 14 µM
- IC50 [10]: 1.3 µM
- CC50 [8]: 25 µM

Compound: CCCn1c(NC(=O)Cc2ccccc2OC)nc2ccccc21
- IC50 [9]: > 83 µM
- logP [1]: 4
- CC50 at 48 h [3]: > 50 µM
- CC50 at 48 h [6]: > 83 µM
- IC50 [10]: 6.3 µM
- CC50 [8]: 13 µM

Compound: C=CCc1c(NC(=O)Cc2ccc(Cl)cc2)ncc2ccccc12
- IC50 [9]: > 83 µM
- logP [1]: 5.1
- CC50 at 48 h [3]: > 50 µM
- CC50 at 48 h [6]: > 83 µM
- IC50 [10]: 20 µM
- CC50 [8]: > 50 µM

Compound: CCCn1c(NC(=O)Cc2ccc(Cl)cc2)nc2cc(Cl)ccc21
- IC50 [9]: 4.4 µM
- Activity [11]: 84 µM
- logP [1]: 5.3
- CC50 at 48 h [3]: > 50 µM
- IC50 [10]: 0.5 µM
- CC50 [8]: 7.94 µM

Compound: CCCn1c(NC(=O)Cc2ccc(C(F)(F)F)cc2)nc2ccccc21
- IC50 [9]: 4.5 µM
- logP [1]: 5
- CC50 at 48 h [3]: > 50 µM
- CC50 at 48 h [6]: > 83 µM
- IC50 [10]: 1 µM
- CC50 [8]: > 50 µM

Compound: CCCCCn1c(NC(=O)Cc2ccc(Cl)cc2)nc2ccccc21
- IC50 [9]: 3.7 µM
- logP [1]: 5.6
- CC50 at 48 h [3]: > 50 µM
- CC50 at 48 h [6]: > 83 µM
- IC50 [10]: 1 µM
- CC50 [8]: > 50 µM

Compound: CCCn1c(NC(=O)CCCc2ccccc2)nc2ccccc21
- IC50 [9]: 2.4 µM
- logP [1]: 5
- CC50 at 48 h [3]: > 50 µM
- CC50 at 48 h [6]: > 83 µM
- IC50 [10]: 1.6 µM
- CC50 [8]: 16 µM

Compound: CCCn1c(NC(=O)Cc2ccc(OC)cc2)nc2ccccc21
- IC50 [9]: 5.2 µM
- logP [1]: 4
- CC50 at 48 h [3]: > 50 µM
- CC50 at 48 h [6]: > 83 µM
- IC50 [10]: 3.2 µM
- CC50 [8]: > 50 µM

Compound: CCCn1c(NC(=O)Cc2ccccc2F)nc2ccccc21
- IC50 [9]: 3.6 µM
- logP [1]: 4.3
- CC50 at 48 h [3]: > 50 µM
- CC50 at 48 h [6]: > 83 µM
- IC50 [10]: 3.2 µM
- CC50 [8]: > 50 µM

Compound: CCCn1c(NC(=O)Cc2ccccc2Br)nc2ccccc21
- IC50 [9]: 2 µM
- logP [1]: 4.9
- CC50 at 48 h [3]: 20 µM
- CC50 at 48 h [6]: > 83 µM
- IC50 [10]: 1.6 µM
- CC50 [8]: > 50 µM

Compound: CCCn1c(NC(=O)Cc2ccc(Cl)cc2)nc2c(Br)cccc21
- IC50 [9]: 19 µM
- Activity [11]: 54 µM
- logP [1]: 5.5
- CC50 at 48 h [3]: > 50 µM
- IC50 [10]: 10 µM
- CC50 [8]: > 50 µM

Compound: CCCn1c(NC(=O)Cc2ccccc2)nc2ccccc21
- IC50 [9]: 4.1 µM
- logP [1]: 4.1
- CC50 at 48 h [3]: > 50 µM
- CC50 at 48 h [6]: > 83 µM
- IC50 [10]: 4 µM
- CC50 [8]: > 50 µM

Compound: CCCn1c(NC(=O)c2ccccc2)nc2ccccc21
- IC50 [9]: 3.8 µM
- logP [1]: 4.1
- CC50 at 48 h [3]: 25 µM
- CC50 at 48 h [6]: > 83 µM
- IC50 [10]: 5 µM
- CC50 [8]: > 50 µM

Compound: CCCn1c(NC(=O)Cc2cccc3ccccc23)nc2ccccc21
- IC50 [9]: 2.6 µM
- logP [1]: 5.1
- CC50 at 48 h [3]: 20 µM
- CC50 at 48 h [6]: 10 µM
- IC50 [10]: 1 µM
- CC50 [8]: > 50 µM
